Data set [1] deals with T1, TNF receptor-associated factor 6 (Homo sapiens) (UniProt Q9Y4K3).
T1 sequence (whole entry): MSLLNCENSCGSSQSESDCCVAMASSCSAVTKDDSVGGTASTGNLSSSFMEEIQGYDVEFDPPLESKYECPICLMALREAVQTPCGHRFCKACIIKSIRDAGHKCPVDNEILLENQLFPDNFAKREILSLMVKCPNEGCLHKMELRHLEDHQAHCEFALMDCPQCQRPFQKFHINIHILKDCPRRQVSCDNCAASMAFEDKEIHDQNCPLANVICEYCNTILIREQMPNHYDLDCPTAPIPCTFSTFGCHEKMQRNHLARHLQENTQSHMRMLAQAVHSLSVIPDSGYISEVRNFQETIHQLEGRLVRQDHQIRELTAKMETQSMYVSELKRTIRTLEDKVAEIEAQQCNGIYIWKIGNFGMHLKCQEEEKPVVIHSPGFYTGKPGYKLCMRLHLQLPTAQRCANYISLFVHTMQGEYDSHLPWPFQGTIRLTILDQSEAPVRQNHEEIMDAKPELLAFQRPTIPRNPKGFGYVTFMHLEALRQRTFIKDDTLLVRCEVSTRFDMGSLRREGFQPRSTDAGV
Nature of the data set: Inhibition of TRAF6 (unknown origin)-mediated NFkappaB activation expressed in human HeLaS3 cells harboring 3kappaB-tk-luc at 10 uM preincubated for 1 hr followed by Il1alpha-stimulation and measured after 3 hrs in presence of DTT by dual-luciferase reporter gene assay relative to control. The class given is cell-based. In short, it runs like this: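 Cells co-transfected with 3κB-tk-luc and pRL-Luc (β-actin-driven renilla), cultured 1 day, then given compound (10 μM) plus DTT (30 μM) for 1 h before IL-1α (10 ng/mL) stimulation for 3 h. Dual-luciferase read-out: κB-firefly signal normalized to renilla, reported as relative NF-κB activity.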

Data set [2] concerns the target T1, TNF receptor-associated factor 6 (Homo sapiens). Nature of the data set: Inhibition of TRAF6 (unknown origin)-mediated NFkappaB activation expressed in human HeLaS3 cells harboring 3kappaB-tk-luc at 10 uM preincubated for 1 hr followed by Il1alpha-stimulation and measured after 3 hrs by dual-luciferase reporter gene assay relative to control. The class given is cell-based. In short, it runs like this:
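Cells co-transfected with 3κB-tk-luc (triple κB site driving firefly luciferase) and pRL-Luc (β-actin promoter driving renilla luciferase), cultured 1 day, given compound (10 μM) without DTT for 1 h, then stimulated with IL-1α (10 ng/mL) for 3 h. Lysates read by dual-luciferase assay; firefly signal normalized to renilla, expressed as relative NF-κB activity.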

A short description of data set [3]: Prodrug conversion in human HeLaS3 assessed as NpSH formation at 10 uM. The class given is ADME, cell-based. Conditions: hela s3, 10 µM.
For the next data set, the system named is HeLa S3. Nature of the data set: Cytotoxicity against human HeLaS3 cells assessed as reduction in cell viability at 10 uM measured after 8 hrs in presence of DTT by MTT assay relative to control. Format: functional. The procedure, abridged:
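Cells treated with compound at 10 μM together with DTT (30 μM), incubated 8 h, then viability read by MTT assay; shown as activity relative to control.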

inhibition, Drug metabolism and Activity data for eleven compounds are collected here from ChEMBL document CHEMBL4387775, “Minimum structural requirements for inhibitors of the zinc finger protein TRAF6” (Bioorg Med Chem Lett, 2019).

Active and inactive are the calls of the source. The rule behind the calls is not given here.

On to `O=C(CCCC[C@@H]1SC[C@@H]2NC(=O)N[C@@H]21)NCCCCCCOC(=O)Nc1cc(CNCCS)nc(CNCCS)c1`, for which the inhibition in data set [1] stood at 78%.
For `CC(C)=CCC/C(C)=C/CC/C(C)=C/COC(=O)Nc1cc(CNCCS)nc(CNCCS)c1`, in data set [1], the inhibition result is “inactive”.
`O=[N+]([O-])c1ccccc1SSCCNCc1cccc(CNCCSSc2ccccc2[N+](=O)[O-])n1`: the results for the inhibition in data set [2] and in data set [1] were 76% and 84%, respectively. In addition, the Drug metabolism entry in data set [3] is recorded as “Metabolite_Detected”.
Turning to `CN(C)c1ccnc(CNCCS)c1`, the inhibition result in data set [1] was “inactive”.
On the same count and under the same terms, in the case of `CCCCCCCCCCCCOC(=O)Nc1cc(CNCCS)nc(CNCCS)c1` it was “inactive”.
Regarding `O=[N+]([O-])c1ccccc1SSCCNCc1cccc(CNCCSSc2ccccc2[N+](=O)[O-])c1`, the inhibition entry in data set [1] is “inactive”. Moreover, the Drug metabolism result in data set [3] is given as “Metabolite_Detected”.
Regarding `O=[N+]([O-])c1ccccc1SSc1ccccc1[N+](=O)[O-]`, the Drug metabolism result in data set [3] was “Metabolite_Detected”.
As for `SCCNCc1ccccn1`, in data set [1], the inhibition result is “inactive”.
Regarding `CN(C)c1cc(CNCCSSc2ccccc2[N+](=O)[O-])nc(CNCCSSc2ccccc2[N+](=O)[O-])c1`, the inhibition in data set [2] came out at 80%; in data set [1] it was 89%. Besides, in the data set on HeLa S3, the result was inactive. The Drug metabolism result in data set [3] is “Metabolite_Detected”.
Regarding `O=[N+]([O-])c1ccccc1S`, the inhibition entry in data set [1] is “inactive”. Besides, the Activity in the data set on HeLa S3 amounted to 24%.
`Sc1ccccc1NCc1ccccn1`: in data set [1], the inhibition result was “inactive”.
